# Experimental data published in ChEMBL document CHEMBL1255429, “Efflux pumps are involved in the defense of Gram-negative bacteria against the natural products isobavachalcone and diospyrone” (2010).
# Legend:
# Format in all cases: functional
# Escherichia coli [1] = assay: Antimicrobial activity against Escherichia coli ATCC 10536 after 18 hrs by rapid INT colorimetric assay; settings: ATCC 10536, 18 h
# How it was run: (§1)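 Strains precultured overnight on Mueller-Hinton agar. Sample dissolved in DMSO-MHB, twofold serial dilutions in MHB, inoculum 1.5 × 10^6 CFU/ml; final DMSO below 2.5%. Incubated 37°C 18 h, then 0.2 mg/ml INT added, 30 min at 37°C. MIC = lowest concentration preventing yellow-to-pink change (complete growth inhibition). DMSO-only wells as negative control.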
# Escherichia coli [2] = assay: Antimicrobial activity against Escherichia coli ATCC 10536 after 18 hrs by rapid INT colorimetric assay in presence of efflux pump inhibitor phenylalanine arginine beta-naphthylamide; settings: ATCC 10536, 18 h
# How it was run: (§2)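 Broth microdilution MIC in Mueller-Hinton broth with PAßN at a final 20 μg/ml throughout. Twofold dilutions of sample from DMSO-MHB stock; inoculum 1.5 × 10^6 CFU/ml; 18 h at 37°C, final DMSO <2.5%. Growth read by INT (0.2 mg/ml, 30 min, 37°C). MIC taken as lowest concentration with no pink colour.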
# Escherichia coli [3] = assay: Antimicrobial activity against Escherichia coli ATCC 8739 after 18 hrs by rapid INT colorimetric assay; settings: ATCC 8739, 18 h
# How it was run: (§3)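 Strains precultured overnight on Mueller-Hinton agar. Samples dissolved in DMSO-MHB, serially diluted twofold in MHB, inoculum 1.5 × 10^6 CFU/ml in MHB added; 37°C, 18 h; final DMSO <2.5%. 0.2 mg/ml INT then added, 30 min at 37°C. MIC = lowest concentration preventing yellow-to-pink reduction, i.e. complete growth inhibition.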
# Escherichia coli [4] = assay: Antimicrobial activity against Escherichia coli ATCC 8739 after 18 hrs by rapid INT colorimetric assay in presence of efflux pump inhibitor phenylalanine arginine; settings: ATCC 8739, 18 h; how it was run: as §2
# Escherichia coli [5] = assay: Antimicrobial activity against Escherichia coli AG100 after 18 hrs by rapid INT colorimetric assay; settings: AG100, 18 h; how it was run: as §3
# Escherichia coli [6] = assay: Antimicrobial activity against Escherichia coli AG100 after 18 hrs by rapid INT colorimetric assay in presence of efflux pump inhibitor phenylalanine arginine; settings: AG100, 18 h
# Escherichia coli [7] = assay: Antimicrobial activity against Escherichia coli AG100A after 18 hrs by rapid INT colorimetric assay; how it was run: as §3
# Escherichia coli [8] = assay: Antimicrobial activity against Escherichia coli AG100A after 18 hrs by rapid INT colorimetric assay in presence of efflux pump inhibitor phenylalanine arginine
# Escherichia coli [9] = assay: Antimicrobial activity against tetracycline-resistant Escherichia coli AG100A after 18 hrs by rapid INT colorimetric assay; how it was run: as §3
# Escherichia coli [10] = assay: Antimicrobial activity against tetracycline-resistant Escherichia coli AG100A after 18 hrs by rapid INT colorimetric assay in presence of efflux pump inhibitor phenylalanine arginine; how it was run: as §2
# Escherichia coli [11] = assay: Antimicrobial activity against tetracycline-resistant Escherichia coli AG102 after 18 hrs by rapid INT colorimetric assay; settings: AG102, 18 h; how it was run: as §3
# Escherichia coli [12] = assay: Antimicrobial activity against tetracycline-resistant Escherichia coli AG102 after 18 hrs by rapid INT colorimetric assay in presence of efflux pump inhibitor phenylalanine arginine; settings: AG102, 18 h; how it was run: as §2
# Klebsiella aerogenes [13] = assay: Antimicrobial activity against Enterobacter aerogenes ATCC 13048 after 18 hrs by rapid INT colorimetric assay; settings: ATCC 13048, 18 h; how it was run: as §1
# Klebsiella aerogenes [14] = assay: Antimicrobial activity against Enterobacter aerogenes ATCC 13048 after 18 hrs by rapid INT colorimetric assay in presence of efflux pump inhibitor phenylalanine arginine; settings: ATCC 13048, 18 h
# Klebsiella aerogenes [15] = assay: Antimicrobial activity against Enterobacter aerogenes EA-CM64 after 18 hrs by rapid INT colorimetric assay; settings: EA-CM64, 18 h; how it was run: as §3
# Klebsiella aerogenes [16] = assay: Antimicrobial activity against Enterobacter aerogenes EA-CM64 after 18 hrs by rapid INT colorimetric assay in presence of efflux pump inhibitor phenylalanine arginine; settings: EA-CM64, 18 h
# Klebsiella aerogenes [17] = assay: Antimicrobial activity against Enterobacter aerogenes EA289 after 18 hrs by rapid INT colorimetric assay; settings: EA289, 18 h; how it was run: as §1
# Klebsiella aerogenes [18] = assay: Antimicrobial activity against Enterobacter aerogenes EA289 after 18 hrs by rapid INT colorimetric assay in presence of efflux pump inhibitor phenylalanine arginine; settings: EA289, 18 h
# Klebsiella aerogenes [19] = assay: Antimicrobial activity against Enterobacter aerogenes EA294 after 18 hrs by rapid INT colorimetric assay; settings: EA294, 18 h; how it was run: as §3
# Klebsiella aerogenes [20] = assay: Antimicrobial activity against Enterobacter aerogenes EA294 after 18 hrs by rapid INT colorimetric assay in presence of efflux pump inhibitor phenylalanine arginine; settings: EA294, 18 h
# Klebsiella aerogenes [21] = assay: Antimicrobial activity against Enterobacter aerogenes EA298 after 18 hrs by rapid INT colorimetric assay; settings: EA298, 18 h; how it was run: as §3
# Klebsiella aerogenes [22] = assay: Antimicrobial activity against Enterobacter aerogenes EA298 after 18 hrs by rapid INT colorimetric assay in presence of efflux pump inhibitor phenylalanine arginine; settings: EA298, 18 h
# Klebsiella aerogenes [23] = assay: Antimicrobial activity against Enterobacter aerogenes EA27 after 18 hrs by rapid INT colorimetric assay; settings: EA27, 18 h; how it was run: as §1
# Klebsiella aerogenes [24] = assay: Antimicrobial activity against Enterobacter aerogenes EA27 after 18 hrs by rapid INT colorimetric assay in presence of efflux pump inhibitor phenylalanine arginine; settings: EA27, 18 h
# Klebsiella aerogenes [25] = assay: Antimicrobial activity against Enterobacter aerogenes EA3 after 18 hrs by rapid INT colorimetric assay; settings: EA3, 18 h; how it was run: as §1
# Klebsiella aerogenes [26] = assay: Antimicrobial activity against Enterobacter aerogenes EA3 after 18 hrs by rapid INT colorimetric assay in presence of efflux pump inhibitor phenylalanine arginine; settings: EA3, 18 h
# Klebsiella aerogenes [27] = assay: Antimicrobial activity against Enterobacter aerogenes EA5 after 18 hrs by rapid INT colorimetric assay; settings: EA5, 18 h; how it was run: as §1
# Klebsiella aerogenes [28] = assay: Antimicrobial activity against Enterobacter aerogenes EA5 after 18 hrs by rapid INT colorimetric assay in presence of efflux pump inhibitor phenylalanine arginine; settings: EA5, 18 h
# Klebsiella pneumoniae [29] = assay: Antimicrobial activity against Klebsiella pneumoniae ATCC 11296 after 18 hrs by rapid INT colorimetric assay; settings: ATCC 11296, 18 h; how it was run: as §3
# Klebsiella pneumoniae [30] = assay: Antimicrobial activity against Klebsiella pneumoniae ATCC 11296 after 18 hrs by rapid INT colorimetric assay in presence of efflux pump inhibitor phenylalanine arginine; settings: ATCC 11296, 18 h
# Klebsiella pneumoniae [31] = assay: Antimicrobial activity against Klebsiella pneumoniae KP55 after 18 hrs by rapid INT colorimetric assay; settings: KP55, 18 h; how it was run: as §1
# Klebsiella pneumoniae [32] = assay: Antimicrobial activity against Klebsiella pneumoniae KP55 after 18 hrs by rapid INT colorimetric assay in presence of efflux pump inhibitor phenylalanine arginine; settings: KP55, 18 h
# Klebsiella pneumoniae [33] = assay: Antimicrobial activity against Klebsiella pneumoniae KP63 after 18 hrs by rapid INT colorimetric assay; settings: KP63, 18 h; how it was run: as §1
# Klebsiella pneumoniae [34] = assay: Antimicrobial activity against Klebsiella pneumoniae KP63 after 18 hrs by rapid INT colorimetric assay in presence of efflux pump inhibitor phenylalanine arginine; settings: KP63, 18 h
# Pseudomonas aeruginosa [35] = assay: Antimicrobial activity against Pseudomonas aeruginosa PAO1 after 18 hrs by rapid INT colorimetric assay; settings: PAO1, 18 h; how it was run: as §3
# Pseudomonas aeruginosa [36] = assay: Antimicrobial activity against Pseudomonas aeruginosa PAO1 after 18 hrs by rapid INT colorimetric assay in presence of efflux pump inhibitor phenylalanine arginine; settings: PAO1, 18 h
# Pseudomonas aeruginosa [37] = assay: Antimicrobial activity against Pseudomonas aeruginosa PA124 after 18 hrs by rapid INT colorimetric assay; settings: PA124, 18 h; how it was run: as §3
# Pseudomonas aeruginosa [38] = assay: Antimicrobial activity against Pseudomonas aeruginosa PA124 after 18 hrs by rapid INT colorimetric assay in presence of efflux pump inhibitor phenylalanine arginine; settings: PA124, 18 h
# Enterobacter cloacae [39] = assay: Antimicrobial activity against Enterobacter cloacae Ec07769 after 18 hrs by rapid INT colorimetric assay; settings: Ec07769, 18 h; how it was run: as §1
# Enterobacter cloacae [40] = assay: Antimicrobial activity against Enterobacter cloacae Ec07769 after 18 hrs by rapid INT colorimetric assay in presence of efflux pump inhibitor phenylalanine arginine; settings: Ec07769, 18 h
# Enterobacter cloacae [41] = assay: Antimicrobial activity against Enterobacter cloacae Ec1194 after 18 hrs by rapid INT colorimetric assay; settings: Ec1194, 18 h; how it was run: as §1
# Enterobacter cloacae [42] = assay: Antimicrobial activity against Enterobacter cloacae Ec1194 after 18 hrs by rapid INT colorimetric assay in presence of efflux pump inhibitor phenylalanine arginine; settings: Ec1194, 18 h; how it was run: as §2
compound,measurement,setting,value
CC1=C(c2c(C)cc(O)c3c2C(=O)C(c2c(O)c4c(C)cccc4oc2=O)=C(c2c(O)c4c(C)cccc4oc2=O)C3=O)C(=O)c2c(O)cccc2C1=O [DIOSPYRONE],MIC,Escherichia coli [1],32 µg/mL
same,MIC,Escherichia coli [2],2 µg/mL
same,MIC,Escherichia coli [3],128 µg/mL
same,MIC,Escherichia coli [4],4 µg/mL
same,MIC,Escherichia coli [5],64 µg/mL
same,MIC,Escherichia coli [6],1 µg/mL
same,MIC,Escherichia coli [7],4 µg/mL
same,MIC,Escherichia coli [8],0.12 µg/mL
same,MIC,Escherichia coli [9],16 µg/mL
same,MIC,Escherichia coli [10],0.24 µg/mL
same,MIC,Escherichia coli [11],64 µg/mL
same,MIC,Escherichia coli [12],2 µg/mL
same,MIC,Klebsiella aerogenes [13],128 µg/mL
same,MIC,Klebsiella aerogenes [14],32 µg/mL
same,MIC,Klebsiella aerogenes [15],128 µg/mL
same,MIC,Klebsiella aerogenes [16],16 µg/mL
same,MIC,Klebsiella aerogenes [17],128 µg/mL
same,MIC,Klebsiella aerogenes [18],8 µg/mL
same,MIC,Klebsiella aerogenes [19],128 µg/mL
same,MIC,Klebsiella aerogenes [20],8 µg/mL
same,MIC,Klebsiella aerogenes [21],32 µg/mL
same,MIC,Klebsiella aerogenes [22],16 µg/mL
same,MIC,Klebsiella aerogenes [23],128 µg/mL
same,MIC,Klebsiella aerogenes [24],16 µg/mL
same,MIC,Klebsiella aerogenes [25],128 µg/mL
same,MIC,Klebsiella aerogenes [26],64 µg/mL
same,MIC,Klebsiella aerogenes [27],128 µg/mL
same,MIC,Klebsiella aerogenes [28],64 µg/mL
same,MIC,Klebsiella pneumoniae [29],32 µg/mL
same,MIC,Klebsiella pneumoniae [30],2 µg/mL
same,MIC,Klebsiella pneumoniae [31],64 µg/mL
same,MIC,Klebsiella pneumoniae [32],8 µg/mL
same,MIC,Klebsiella pneumoniae [33],32 µg/mL
same,MIC,Klebsiella pneumoniae [34],4 µg/mL
same,MIC,Pseudomonas aeruginosa [35],64 µg/mL
same,MIC,Pseudomonas aeruginosa [36],4 µg/mL
same,MIC,Pseudomonas aeruginosa [37],64 µg/mL
same,MIC,Pseudomonas aeruginosa [38],1 µg/mL
same,MIC,Enterobacter cloacae [39],128 µg/mL
same,MIC,Enterobacter cloacae [40],8 µg/mL
same,MIC,Enterobacter cloacae [41],32 µg/mL
same,MIC,Enterobacter cloacae [42],2 µg/mL
CCn1cc(C(=O)O)c(=O)c2cc(F)c(N3CCNCC3)cc21 [NORFLOXACIN],MIC,Escherichia coli [1],0.06 µg/mL
same,MIC,Escherichia coli [2],0.03 µg/mL
same,MIC,Escherichia coli [3],0.12 µg/mL
same,MIC,Escherichia coli [4],0.12 µg/mL
same,MIC,Escherichia coli [5],0.12 µg/mL
same,MIC,Escherichia coli [6],0.12 µg/mL
same,MIC,Escherichia coli [7],0.03 µg/mL
same,MIC,Escherichia coli [8],0.007 µg/mL
same,MIC,Escherichia coli [9],1 µg/mL
same,MIC,Escherichia coli [10],0.25 µg/mL
same,MIC,Escherichia coli [11],1 µg/mL
same,MIC,Escherichia coli [12],0.25 µg/mL
same,MIC,Klebsiella aerogenes [13],0.25 µg/mL
same,MIC,Klebsiella aerogenes [14],0.25 µg/mL
same,MIC,Klebsiella aerogenes [15],4 µg/mL
same,MIC,Klebsiella aerogenes [16],2 µg/mL
same,MIC,Klebsiella aerogenes [17],128 µg/mL
same,MIC,Klebsiella aerogenes [18],128 µg/mL
same,MIC,Klebsiella aerogenes [19],64 µg/mL
same,MIC,Klebsiella aerogenes [20],32 µg/mL
same,MIC,Klebsiella aerogenes [21],8 µg/mL
same,MIC,Klebsiella aerogenes [22],8 µg/mL
same,MIC,Klebsiella aerogenes [23],256 µg/mL
same,MIC,Klebsiella aerogenes [24],128 µg/mL
same,MIC,Klebsiella aerogenes [25],128 µg/mL
same,MIC,Klebsiella aerogenes [26],64 µg/mL
same,MIC,Klebsiella aerogenes [27],256 µg/mL
same,MIC,Klebsiella aerogenes [28],128 µg/mL
same,MIC,Klebsiella pneumoniae [29],1 µg/mL
same,MIC,Klebsiella pneumoniae [30],0.5 µg/mL
same,MIC,Klebsiella pneumoniae [31],16 µg/mL
same,MIC,Klebsiella pneumoniae [32],8 µg/mL
same,MIC,Klebsiella pneumoniae [33],16 µg/mL
same,MIC,Klebsiella pneumoniae [34],4 µg/mL
same,MIC,Pseudomonas aeruginosa [35],2 µg/mL
same,MIC,Pseudomonas aeruginosa [36],1 µg/mL
same,MIC,Pseudomonas aeruginosa [37],64 µg/mL
same,MIC,Pseudomonas aeruginosa [38],32 µg/mL
same,MIC,Enterobacter cloacae [39],> 256 µg/mL
same,MIC,Enterobacter cloacae [40],> 256 µg/mL
same,MIC,Enterobacter cloacae [41],32 µg/mL
same,MIC,Enterobacter cloacae [42],32 µg/mL
